NSD2 inh: inhibitors of human histone methyltransferase NSD2; NSD2 peptide methylation, AlphaScreen, 120 min; O96028; 310,000 tested, 0.54% active; inhibition, % at 12.5 µM
dFosB act-1: activators of mouse delta FosB homodimer; P13346; purified delta FosB, TAMRA-CDK5 oligo fluorescence polarization; percent of positive-control signal above neutral wells; activation, % at 25 µM; 340,000 tested, 0.99% active; AID 493131;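 active = mean activation above about 17%, with every replicate also reaching it, limit read from the data, passing the limit was not always enough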
CDK5 inh: inhibitors of human CDK5/p35 kinase. Q00535+Q15078. 330,000 tested, 0.01% active. inhibition, % at 10 µM. Recombinant CDK5/p35, ADP-Glo luminescence, 60 min;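 active = highest replicate inhibition of at least 50% and at least 75% of replicates reaching 50%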;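 note: plate controls were DMSO neutral control for no effect and GW8510 at 10 µM for full effect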
SR-BI DiI inh: mouse SR-BI HDL lipid transfer inhibition; Q61009; 320,000 tested, 0.96% active; AID 488896; ldlA[mSR-BI] CHO cells, DiI-HDL uptake fluorescence, 3 h; inhibition, % at 12.5 µM;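 active = mean replicate inhibition of at least 70% and a set share of replicates each scoring 70 or more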;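 note: 0% = median of neutral control wells and 100% = median of positive control wells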
Target sequence (Q61009 whole entry, looked up): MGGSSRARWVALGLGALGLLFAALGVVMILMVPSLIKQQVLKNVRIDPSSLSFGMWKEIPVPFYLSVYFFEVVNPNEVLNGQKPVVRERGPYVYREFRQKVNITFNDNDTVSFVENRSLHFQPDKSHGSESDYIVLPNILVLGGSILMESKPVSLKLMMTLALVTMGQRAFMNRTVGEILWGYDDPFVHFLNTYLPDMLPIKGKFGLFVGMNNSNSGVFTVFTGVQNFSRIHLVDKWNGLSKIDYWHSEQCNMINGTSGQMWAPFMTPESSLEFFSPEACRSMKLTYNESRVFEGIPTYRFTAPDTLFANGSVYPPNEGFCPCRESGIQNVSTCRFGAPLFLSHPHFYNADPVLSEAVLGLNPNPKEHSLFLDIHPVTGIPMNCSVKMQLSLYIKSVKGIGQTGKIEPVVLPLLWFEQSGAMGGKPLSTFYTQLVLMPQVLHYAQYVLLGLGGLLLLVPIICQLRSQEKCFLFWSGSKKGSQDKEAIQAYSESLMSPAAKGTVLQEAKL
SR-BI uptake up: enhances SR-BI lipid uptake from DiI-HDL | CHO ldlA[mSR-BI] cells, DiI-HDL uptake fluorescence, 3 h; 100 = double the neutral-control signal | AID 504775 | activation, % at 12.5 µM | 320,000 tested, 0.096% active;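 active = mean replicate activation of at least 60% and every replicate at or above 60%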;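 note: 0% = median plate neutral-control signal and 100% = twice that signal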
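Material – SR-BI-overexpressing, LDLR-lacking CHO cells · Medium – BSA-supplemented, HEPES-buffered Ham's F12, pH 7.4 · Doses – single concentration · Times – compound with DiI-HDL co-incubation, 3 h at 37 °C · Measured by – bottom-read fluorescence, 550/595 nm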
Dyrk1A ADPGlo: Dyrk1A (rat) kinase inhibition; 310,000 tested, 0.43% active; inhibition, % at 12.5 µM; ADP-Glo luminescence, NFATc1 peptide; Q63470; AID 504441;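 note: plate controls were vehicle with enzyme for no effect and no enzyme for full effect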
DiI quencher: DiI fluorescence quenching in cell-free counter-screen; shares compounds with SR-BI DiI inh; cell-free DiI-HDL fluorescence quenching, 30 min; AC50, µM (series often up to 35 µM), without a hit: top-dose activity change, negative = quenching; 470 tested, 20% active; AID 540326;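 active = quenching, a falling signal, with AC50 below a set limit tied to the top valid dose, actives reach about 32 µM in these data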
dFosB act-2: activators of mouse delta FosB homodimer DNA binding; shares compounds with dFosB act-1; purified delta FosB, TAMRA-CDK5 oligo fluorescence polarization; normalised: neutral wells 0, positive control 100; activation, % at 24.9 µM; 2,400 tested, under 10 active; AID 588690;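 active = highest replicate activation at or above 34% and every replicate reaching that threshold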;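 note: higher polarization means more probe DNA bound by delta FosB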
* hit, by the source's call; u = inconclusive; x = no result given. Only some compounds are listed: those with a hit (about 2.5% of all), similar ones and a draw of the others. Cut-off read from the data, not from the text of the source, unless noted: active = inhibition above about 50%; inactive = the rest.

SMILES	NSD2 inh	dFosB act-1	CDK5 inh	SR-BI DiI inh	SR-BI uptake up	Dyrk1A ADPGlo	DiI quencher	others
Cc1cc(SC(C)C(=O)Nc2ncc(Cl)cc2Cl)nc2ccccc12 (centres undefined)	-3	1	0	72*	-72	0	-1%
CC(C)Cn1c(N)c(C(=O)COC(=O)c2ccc(O)cc2)c(=O)n(C)c1=O	0	-10	-2	8	-8	2	x
CCc1ccc(NC(=O)C2CCCN(S(=O)(=O)c3ccc4[nH]c(=O)ccc4c3)C2)cc1 (centres undefined)	20	29*	0	104*	-104	-3	-3%	dFosB act-2=-1
Cc1c(Cl)cccc1S(=O)(=O)N1CCC(C(=O)NNC(=O)C2CC2)CC1	0	-2	-1	45	-45	5	-1%
CCCCCC(=O)N(Cc1ccccc1)c1c(N)n(CCOC)c(=O)[nH]c1=O	0	7	0	2	-2	-1	x
COC(=O)c1cnc(Oc2ccc(NC(=O)NC(=O)c3c(OC)cccc3OC)cc2)cc1C(F)(F)F	-2	-6	2	u	-71	x	1%
c1ccc(NC2=NCCN2CC2CCCCC2)cc1	x	-1	0	-33	33	x	x
CCc1cc2ccc(C)cc2nc1SCC(=O)Nc1c[nH]c(=O)[nH]c1=O	-1	22*	0	10	-10	-3	x	dFosB act-2=6
Cc1ccccc1C(=O)N1CCc2cc(-c3nc(NC(=O)Cc4ccc5c(c4)OCO5)sc3C)ccc21	-2	-19	1	66	-66	0	-2%
Cn1c(Cc2cccs2)nnc1SCC(=O)Nc1ccc2c(c1)OCCO2	0	x	x	x	x	x	x
O=C(NCc1nnc(SCC(=O)N2CCc3ccccc32)o1)c1ccco1	-3	-7	1	23	-23	5	x
CN1/C(=C\C(=O)CSc2nnc(N)s2)C(C)(C)c2ccccc21	4	-1	0	-16	16	9	x
O=C(COC(=O)/C=C/c1ccco1)NCc1ccc(Cl)cc1Cl	0	-3	0	-8	8	x	x

High-throughput results as filed in PubChem.
